Consider 23 molecules from ChEMBL document CHEMBL3232761, “Novel metronidazole-chalcone conjugates with potential to counter drug resistance in Trichomonas vaginalis” (Eur J Med Chem, 2014).

The structures appear in SMILES notation. Converted amounts (≈) assume the structure as drawn.

Assay [1] concerns Trichomonas vaginalis. Put plainly: Ratio of MIC for metronidazole-resistant Trichomonas vaginalis ATCC 50143 to metronidazole-susceptible Trichomonas vaginalis clinical isolate. It is filed as functional. In outline: (§1)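 Both T. vaginalis strains were grown in TYM medium (pH 6.8) with 10% heat-inactivated FBS, 2% vitamin mixture, penicillin and streptomycin, under partial anaerobiosis at 37°C. Log-phase trophozoites (5 X 10³/well) taken 1 day after subculture were exposed to twofold dilutions from 100 down to 0.78 μg/ml (from DMSO stocks), with 0.05% DMSO vehicle controls, anaerobically at 37°C. Viability was scored daily by trypan blue counting. MIC was the lowest concentration leaving all trophozoites nonviable at 24 h.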

The test system of assay [2] is Trichomonas vaginalis. Put plainly: Antitrichomonal activity against metronidazole-resistant Trichomonas vaginalis ATCC 50143 by trypan blue staining-based cell counting. It is filed as functional. In outline:
(§2)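 Log-phase trophozoites (grown 1 day in TYM medium with 10% heat-inactivated FBS, pH 6.8, under partial anaerobiosis at 37°C) seeded at 5 X 10³/well. Compounds dissolved in DMSO and serially diluted in TYM from 100 to 0.78 μg/ml; vehicle wells had 0.05% DMSO. Plates incubated anaerobically at 37°C, with viability followed by trypan blue counting. MIC taken at 24 h as the lowest concentration leaving all trophozoites nonviable.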

Assay [3] relates to Trichomonas vaginalis. The assay is described as follows: Antitrichomonal activity against metronidazole-susceptible Trichomonas vaginalis clinical isolate by trypan blue staining-based cell counting. It is filed as functional. The essentials: as §2
For the next assay, the system named is HeLa. Put plainly: Cytotoxicity against human HeLa cells after 24 hrs by MTT assay. It is filed as cell-based. In outline:
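HeLa cells were kept in DMEM with 10% FBS at 37°C under 5% CO₂, then seeded at 5 X 10⁴/well and grown 24 h. Medium was replaced with compound dilutions starting at 1.0 mg/ml, with 0.05% DMSO in control wells, and cells were exposed for 24 h. MTT was then added, formazan was dissolved in DMSO, and OD was read at 540 nm.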
Background: Formazan colour is commonly taken as a measure of viable cells.

Assay [4] relates to Trichomonas vaginalis. The assay is described as follows: Ratio of metronidazole MIC to compound MIC for metronidazole-resistant Trichomonas vaginalis ATCC 50143 by trypan blue staining-based cell counting. It is filed as functional. In outline:
as §1

For orientation: MIC means the least concentration at which growth counts as inhibited. Lower therefore signals greater potency. As usually defined, the IC50 is the concentration that inhibits the measured activity by half. High values mean a need for much substance, low ones inhibition by little substance.

Turning to `Cc1ncc([N+](=O)[O-])n1CCOc1ccc(C(=O)/C=C/c2ccccc2)cc1`, in the assay on Trichomonas vaginalis [1], the Ratio worked out at 4. For the same molecule, the MIC is 50 µg/mL (≈ 132 µM) against Trichomonas vaginalis [2] and 1.56 µg/mL (≈ 4.13 µM) in the assay on Trichomonas vaginalis [3].
Turning to `Cc1ncc([N+](=O)[O-])n1CCOc1ccc(C(=O)/C=C/c2cccc(F)c2)cc1`, the MIC was found to be 100 µg/mL (≈ 253 µM) in the assay with Trichomonas vaginalis [2] and 25 µg/mL (≈ 63.2 µM) against Trichomonas vaginalis [3].
As for `Cc1ncc([N+](=O)[O-])n1CCOc1ccc(C(=O)/C=C/c2ccc(F)cc2)cc1`, the Ratio in the assay with Trichomonas vaginalis [1] came to 2. The figures for the MIC against Trichomonas vaginalis [2] and in the assay on Trichomonas vaginalis [3] were 6.25 µg/mL (≈ 15.8 µM) and 1.56 µg/mL (≈ 3.95 µM), respectively.
Taken in the same sequence, the figures for `Cc1ncc([N+](=O)[O-])n1CCOc1ccc(C(=O)/C=C/c2ccc(F)c(F)c2)cc1` were 2, 6.25 µg/mL (≈ 15.1 µM) and 1.56 µg/mL (≈ 3.77 µM).
Regarding `Cc1ncc([N+](=O)[O-])n1CCOc1ccc(C(=O)/C=C/c2cc(F)cc(F)c2)cc1`, the IC50 in the assay with HeLa is above 1000 µg/mL. For the same molecule, the Ratio in the assay on Trichomonas vaginalis [1] is 2; with Trichomonas vaginalis [4], 4. For the same molecule, the MIC in the assay on Trichomonas vaginalis [2] is 3.12 µg/mL (≈ 7.56 µM); in the assay on Trichomonas vaginalis [3], 1.56 µg/mL (≈ 3.77 µM).
Take `Cc1ncc([N+](=O)[O-])n1CCOc1ccc(C(=O)/C=C/c2cc(F)ccc2F)cc1`: the Ratio in the assay on Trichomonas vaginalis [1] came to 2. Besides, the MIC with Trichomonas vaginalis [2] worked out at 6.25 µg/mL (≈ 15.1 µM); in the assay on Trichomonas vaginalis [3], 1.56 µg/mL (≈ 3.77 µM).
Regarding `Cc1ncc([N+](=O)[O-])n1CCOc1ccc(C(=O)/C=C/c2ccccc2Cl)cc1`, the figures for the MIC in the assay on Trichomonas vaginalis [2] and against Trichomonas vaginalis [3] were 12.5 µg/mL (≈ 30.4 µM) and 3.12 µg/mL (≈ 7.59 µM), respectively.
In turn, `Cc1ncc([N+](=O)[O-])n1CCOc1ccc(C(=O)/C=C/c2cccc(Cl)c2)cc1` displayed an IC50 with HeLa above 1000 µg/mL. Further, the Ratio in the assay with Trichomonas vaginalis [1] is on record as 2; with Trichomonas vaginalis [4], 4. The MIC worked out at 3.12 µg/mL (≈ 7.59 µM) against Trichomonas vaginalis [2] and 1.56 µg/mL (≈ 3.79 µM) with Trichomonas vaginalis [3].
On to `Cc1ncc([N+](=O)[O-])n1CCOc1ccc(C(=O)/C=C/c2ccc(Cl)cc2)cc1`, for which the MIC against Trichomonas vaginalis [2] and with Trichomonas vaginalis [3] was 6.25 µg/mL (≈ 15.2 µM) in each case.
In the case of `Cc1ncc([N+](=O)[O-])n1CCOc1ccc(C(=O)/C=C/c2ccc(Cl)cc2Cl)cc1`, the results for the MIC in the assay on Trichomonas vaginalis [2] and against Trichomonas vaginalis [3] were 12.5 µg/mL (≈ 28 µM) and 6.25 µg/mL (≈ 14 µM), respectively.
The like results for `Cc1ncc([N+](=O)[O-])n1CCOc1ccc(C(=O)/C=C/c2c(Cl)cccc2Cl)cc1` were, in that order, 25 µg/mL (≈ 56 µM) and 6.25 µg/mL (≈ 14 µM).
In the case of `Cc1ncc([N+](=O)[O-])n1CCOc1ccc(C(=O)/C=C/c2ccccc2Br)cc1`, the MIC worked out at 6.25 µg/mL (≈ 13.7 µM) against Trichomonas vaginalis [2] and 3.12 µg/mL (≈ 6.85 µM) against Trichomonas vaginalis [3].
As for `Cc1ncc([N+](=O)[O-])n1CCOc1ccc(C(=O)/C=C/c2cccc(Br)c2)cc1`, in the assay with Trichomonas vaginalis [4], the Ratio was determined as 4. In addition, the MIC against Trichomonas vaginalis [2] and against Trichomonas vaginalis [3] was 3.12 µg/mL (≈ 6.85 µM) throughout.
For the molecule `Cc1ncc([N+](=O)[O-])n1CCOc1ccc(C(=O)/C=C/c2ccc(Br)cc2)cc1`, the MIC in the assay on Trichomonas vaginalis [2] and against Trichomonas vaginalis [3] was 6.25 µg/mL (≈ 13.7 µM) each time.
`Cc1ncc([N+](=O)[O-])n1CCOc1ccc(C(=O)/C=C/c2ccccc2C(F)(F)F)cc1`: the MIC in the assay with Trichomonas vaginalis [2] was 25 µg/mL (≈ 56.1 µM); against Trichomonas vaginalis [3], 6.25 µg/mL (≈ 14 µM).
The like results for `Cc1ncc([N+](=O)[O-])n1CCOc1ccc(C(=O)/C=C/c2ccc(C(F)(F)F)cc2)cc1` were, in that order, 25 µg/mL (≈ 56.1 µM) and 3.12 µg/mL (≈ 7.02 µM).
As for `Cc1ncc([N+](=O)[O-])n1CCOc1ccc(C(=O)/C=C/c2ccc([N+](=O)[O-])cc2)cc1`, the Ratio in the assay with Trichomonas vaginalis [1] and in the assay with Trichomonas vaginalis [4] was 2 in each case. For the same molecule, the MIC came out at 6.25 µg/mL (≈ 14.8 µM) with Trichomonas vaginalis [2] and 1.56 µg/mL (≈ 3.69 µM) against Trichomonas vaginalis [3].
In the case of `COc1ccc(/C=C/C(=O)c2ccc(OCCn3c([N+](=O)[O-])cnc3C)cc2)cc1`, the minimum inhibitory concentration (MIC) in the assay with Trichomonas vaginalis [2] was 25 µg/mL (≈ 61.4 µM); against Trichomonas vaginalis [3] it was 3.12 µg/mL (≈ 7.67 µM).
In the case of `COc1ccc(/C=C/C(=O)c2ccc(OCCn3c([N+](=O)[O-])cnc3C)cc2)cc1OC`, the Ratio in the assay on Trichomonas vaginalis [1] came to 8. The MIC with Trichomonas vaginalis [2] was found to be 12.5 µg/mL (≈ 28.6 µM); in the assay on Trichomonas vaginalis [3], 1.56 µg/mL (≈ 3.57 µM).
On to `COc1ccc(OC)c(/C=C/C(=O)c2ccc(OCCn3c([N+](=O)[O-])cnc3C)cc2)c1`, for which the minimal inhibitory concentration (MIC) in the assay with Trichomonas vaginalis [2] and in the assay with Trichomonas vaginalis [3] was 12.5 µg/mL (≈ 28.6 µM) throughout.
Take `Cc1ccc(/C=C/C(=O)c2ccc(OCCn3c([N+](=O)[O-])cnc3C)cc2)cc1C`: the values for the MIC in the assay with Trichomonas vaginalis [2] and against Trichomonas vaginalis [3] were 12.5 µg/mL (≈ 30.8 µM) and 6.25 µg/mL (≈ 15.4 µM), respectively.
The like results for `Cc1ncc([N+](=O)[O-])n1CCOc1ccc(C(=O)/C=C/c2cccc3ccccc23)cc1` were, in that order, 25 µg/mL (≈ 58.5 µM) and 6.25 µg/mL (≈ 14.6 µM).
In the case of `Cc1ncc([N+](=O)[O-])n1CCO` [METRONIDAZOLE], the IC50 in the assay on HeLa was above 1000 µg/mL. In addition, the Ratio in the assay on Trichomonas vaginalis [1] is 8. Moreover, the values for the MIC in the assay with Trichomonas vaginalis [2] and in the assay on Trichomonas vaginalis [3] were 12.5 µg/mL (≈ 73 µM) and 1.56 µg/mL (≈ 9.11 µM), respectively.
